How the values were obtained:
[1] = Fraction unbound in iv dosed C57Bl/6JRccHsd mouse plasma measured at 80 mins; format: ADME, organism-based
Procedure, shortened: (§1)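 Male mice given 3.6 MBq tracer i.v. via lateral tail vein; blocking groups got POP inhibitor i.p. (50 µmol/kg, 10 mL/kg, 1% DMSO in 0.9% NaCl) 10 min before. Heparinized cardiac blood on ice, gamma-counted, spun 5 min at 2000 g; plasma counted, precipitated with 1.5 volumes acetonitrile, respun; cell-bound, protein-bound and free fractions expressed as % of blood activity; n = 3.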

[2] = Drug uptake in iv dosed C57Bl/6JRccHsd mouse blood cells measured at 40 mins; format: ADME, organism-based; conditions: in vivo
Procedure, shortened: (§2)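 Mice got tracer i.v., some after i.p. KYP-2047 (50 µmol/kg) 10 min before. Cardiac blood was collected at 20, 40, 80 or 160 min and spun 5 min at 2000 g into cells and plasma. Plasma was precipitated with acetonitrile and pellet and supernatant were gamma-counted. Activity in cells, protein-bound and free plasma is given as % of total blood activity, n = 3.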

[3] = Drug uptake in iv dosed C57Bl/6JRccHsd mouse blood cells measured at 160 mins; format: ADME, organism-based; conditions: in vivo; procedure, shortened: as §2
[4] = Drug uptake in iv dosed C57Bl/6JRccHsd mouse blood cells measured at 160 mins post dose pretreated with 50 umol/kg, ip prolyl oligopeptidase inhibitor KYP-2047 10 mins before compound dosing by SPECT analysis; format: ADME, organism-based; conditions: in vivo; procedure, shortened: as §2
[5] = Plasma protein binding in iv dosed C57Bl/6JRccHsd mouse measured at 20 mins; format: ADME, organism-based; conditions: read-out: PPB (converted); procedure, shortened: as §1
[6] = Plasma protein binding in iv dosed C57Bl/6JRccHsd mouse measured at 20 mins post dose pretreated with 50 umol/kg, ip prolyl oligopeptidase inhibitor KYP-2047 10 mins before compound dosing by SPECT analysis; format: ADME, organism-based; conditions: in vivo; procedure, shortened: as §1
[7] = Plasma protein binding in iv dosed C57Bl/6JRccHsd mouse measured at 80 mins; format: ADME, organism-based; conditions: in vivo; procedure, shortened: as §1
[8] = Biodistribution in right brain hemisphere of iv dosed C57BL/6JRccHsd mouse dosed 24 hrs after LPS challenge and measured at 80 mins post dose; format: ADME, organism-based; conditions: read-out: Drug uptake
Procedure, shortened: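 Male mice under isoflurane got a stereotaxic LPS injection (E. coli 055:B5) into the left striatum, with buprenorphine 0.1 mg/kg s.c. for post-operative pain. The right hemisphere served as intact control. Tracer was given i.v. 24 h later. Left and right hemisphere and whole-brain radioactivity were measured 80 min post injection as %ID/g or %ID, n = 3.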

[9] = Plasma protein binding in human at 2.5 MBq/ml after 2 hrs by HPLC analysis; format: ADME, cell-free; conditions: read-out: PPB (converted)
Lung [10] = assay: Biodistribution in C57Bl/6JRccHsd mouse lung at 2.86 +/- 1.26 MBq, iv measured at 80 mins by SPECT analysis; format: ADME, organism-based; conditions: in vivo
Procedure, shortened: (§3)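 Organs excised at 5, 20, 40, 80 or 160 min and radioactivity gamma-counted as %ID/g (brain also as %ID). Blocking groups received KYP-2047 (50 µmol/kg, 10 mL/kg, 1% DMSO in 0.9% NaCl) i.p. 10 min before tracer. Mean ± SD, n = 2–4 per time point. Blocking compared by two-tailed Student's t test.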

Spleen [11] = assay: Biodistribution in C57Bl/6JRccHsd mouse spleen at 2.86 +/- 1.26 MBq, iv measured at 80 mins by SPECT analysis; format: ADME, organism-based; conditions: in vivo; procedure, shortened: as §3
Mus musculus [12] = assay: Biodistribution in C57Bl/6JRccHsd mouse testis at 2.86 +/- 1.26 MBq, iv measured at 80 mins by SPECT analysis; format: ADME, organism-based; conditions: in vivo; procedure, shortened: as §3
Muscle tissue = assay: Biodistribution in C57Bl/6JRccHsd mouse muscle at 2.86 +/- 1.26 MBq, iv measured at 80 mins by SPECT analysis; format: ADME, organism-based; conditions: in vivo; procedure, shortened: as §3
Brain = assay: Biodistribution in C57Bl/6JRccHsd mouse brain at 2.86 +/- 1.26 MBq, iv measured at 80 mins by SPECT analysis; format: ADME, organism-based; conditions: in vivo; procedure, shortened: as §3
Blood [13] = assay: Biodistribution in C57Bl/6JRccHsd mouse blood at 2.86 +/- 1.26 MBq, iv measured at 80 mins post dose pretreated with 50 umol/kg, ip prolyl oligopeptidase inhibitor KYP-2047 10 mins before compound dosing by SPECT analysis; format: ADME, organism-based; conditions: in vivo; procedure, shortened: as §3
Liver = assay: Biodistribution in C57Bl/6JRccHsd mouse liver at 2.86 +/- 1.26 MBq, iv measured at 80 mins post dose pretreated with 50 umol/kg, ip prolyl oligopeptidase inhibitor KYP-2047 10 mins before compound dosing by SPECT analysis; format: ADME, organism-based; conditions: in vivo; procedure, shortened: as §3
Lung [14] = assay: Biodistribution in C57Bl/6JRccHsd mouse lung at 2.86 +/- 1.26 MBq, iv measured at 80 mins post dose pretreated with 50 umol/kg, ip prolyl oligopeptidase inhibitor KYP-2047 10 mins before compound dosing by SPECT analysis; format: ADME, organism-based; conditions: in vivo; procedure, shortened: as §3
Heart = assay: Biodistribution in C57Bl/6JRccHsd mouse heart at 2.86 +/- 1.26 MBq, iv measured at 80 mins post dose pretreated with 50 umol/kg, ip prolyl oligopeptidase inhibitor KYP-2047 10 mins before compound dosing by SPECT analysis; format: ADME, organism-based; conditions: in vivo; procedure, shortened: as §3
Spleen [15] = assay: Biodistribution in C57Bl/6JRccHsd mouse spleen at 2.86 +/- 1.26 MBq, iv measured at 80 mins post dose pretreated with 50 umol/kg, ip prolyl oligopeptidase inhibitor KYP-2047 10 mins before compound dosing by SPECT analysis; format: ADME, organism-based; conditions: in vivo; procedure, shortened: as §3
Mus musculus [16] = assay: Biodistribution in C57Bl/6JRccHsd mouse salivary gland at 2.86 +/- 1.26 MBq, iv measured at 80 mins post dose pretreated with 50 umol/kg, ip prolyl oligopeptidase inhibitor KYP-2047 10 mins before compound dosing by SPECT analysis; format: ADME, organism-based; conditions: in vivo; procedure, shortened: as §3
Thyroid gland = assay: Biodistribution in C57Bl/6JRccHsd mouse thyroid at 2.86 +/- 1.26 MBq, iv measured at 5 mins by SPECT analysis; format: ADME, organism-based; conditions: in vivo; procedure, shortened: as §3
Mus musculus [17] = assay: Retention time in C57Bl/6JRccHsd mouse plasma at 3.6 MBq, iv measured at 20 mins by HPLC analysis; format: ADME, organism-based
Procedure, shortened: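 Male mice given 3.6 MBq i.v.; cardiac plasma deproteinized with acetonitrile, supernatant run on C18 radio-HPLC gradient, 0.65 min fractions gamma-counted, activity expressed as cpm/total cpm.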

Mus musculus [18] = assay: Drug metabolism in C57Bl/6JRccHsd mouse plasma assessed as retention time of radioactive metabolite at 3.6 MBq, iv measured at 20 mins by HPLC analysis; format: ADME, organism-based
Procedure, shortened: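 Male mice received 3.6 MBq tracer via tail vein. Cardiac blood was taken on heparin and centrifuged. Plasma was deproteinized with acetonitrile (1.5× plasma volume) and the supernatant run on reverse-phase C18 gradient HPLC. Fractions of 0.65 min were gamma-counted. Metabolite retention time was read from the 20 min sample.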

Blood [19] = assay: Biodistribution in C57Bl/6JRccHsd mouse blood at 2.86 +/- 1.26 MBq, iv measured at 40 mins by SPECT analysis; format: ADME, organism-based; conditions: in vivo; procedure, shortened: as §3
Blood [20] = assay: Biodistribution in C57Bl/6JRccHsd mouse blood at 2.86 +/- 1.26 MBq, iv measured at 40 mins post dose pretreated with 50 umol/kg, ip prolyl oligopeptidase inhibitor KYP-2047 10 mins before compound dosing by SPECT analysis; format: ADME, organism-based; conditions: in vivo; procedure, shortened: as §3
Blood [21] = assay: Biodistribution in C57Bl/6JRccHsd mouse blood at 2.86 +/- 1.26 MBq, iv measured at 160 mins by SPECT analysis; format: ADME, organism-based; conditions: in vivo; procedure, shortened: as §3

SMILES: N#C[C@@H]1CCCN1C(=O)[C@@H]1CCCN1C(=O)CCCc1ccc([123I])cc1
- fraction unbound at 80 min [1]: 0.15
- Drug uptake [2]: 90%
- Drug uptake [3]: 73%
- Drug uptake [4]: 42%
- fraction unbound at 20 min [5]: 0.98
- PPB [6]: 0%
- PPB [7]: 1%
- tissue uptake at 80 min [8]: 1.09 %ID/g
- fraction unbound at 2 h, 2.5 MBq/ml [9]: 0.937
- Drug uptake (Lung [10]): 14.67 % ID/g
- Drug uptake (Spleen [11]): 10.56 % ID/g
- Drug uptake (Mus musculus [12]): 0.55 % ID/g
- Drug uptake (Muscle tissue): 2.15 % ID/g
- Drug uptake (Brain): 0.62 % ID/g
- Drug uptake (Blood [13]): 2.69 % ID/g
- Drug uptake (Liver): 5.05 % ID/g
- Drug uptake (Lung [14]): 1.54 % ID/g
- Drug uptake (Heart): 1.34 % ID/g
- Drug uptake (Spleen [15]): 0.92 % ID/g
- Drug uptake (Mus musculus [16]): 1.52 % ID/g
- Drug uptake (Thyroid gland): 52 % ID/g
- Retention_time (Mus musculus [17]): 7.15 min
- Retention_time (Mus musculus [18]): 4 min
- Drug uptake (Blood [19]): 7.6 % ID/g
- Drug uptake (Blood [20]): 4 % ID/g
- Drug uptake (Blood [21]): 2.1 % ID/g
